Tested on: Mus musculus
Assay: Anxiolytic activity in albino mouse assessed as time spent on closed arm at 100 mg/kg, ip by plus-maze test
Format: functional
Set-up: unit not given here
Settings: route intraperitoneal
Method in brief: (§1)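 Mice given compounds i.p. at 100 mg/kg in DMSO/water (1:4), about 0.1 mL, 1 h before testing; controls got 0.1 mL vehicle; n = 7–8. Housed eight per cage, 20 ± 2 °C, 12 h light/dark. Each animal did the plus-maze first, then forced swim.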

| SMILES | Activity |
| --- | --- |
| Cn1c(N/N=C(/C=C/c2ccc(Br)cc2)c2ccccc2)nc2ccccc2c1=O | 218.71 |
| Cn1c(N/N=C(/C=C/c2ccc(Cl)cc2)c2ccccc2)nc2ccccc2c1=O | 284.2 |
| Cn1c(N2N=C(c3ccccc3)CC2c2ccccc2)nc2ccccc2c1=O (stereo not given) | 222.27 |
| COc1ccc(C2=NN(c3nc4ccccc4c(=O)n3C)C(c3cccs3)C2)cc1 (stereo not given) | 248.5 |

Tested on: Mus musculus
Assay: Anxiolytic activity in albino mouse assessed as total number of entries into arms at 100 mg/kg, ip by plus-maze test
Format: functional
Settings: route intraperitoneal
Method in brief: as §1

| SMILES | arm entries [entries] |
| --- | --- |
| Cn1c(N/N=C(/C=C/c2ccc(Br)cc2)c2ccccc2)nc2ccccc2c1=O | 3.87 |
| Cn1c(N/N=C(/C=C/c2ccc(Cl)cc2)c2ccccc2)nc2ccccc2c1=O | 2.51 |
| Cn1c(N2N=C(c3ccccc3)CC2c2ccccc2)nc2ccccc2c1=O (stereo not given) | 4.37 |
| COc1ccc(C2=NN(c3nc4ccccc4c(=O)n3C)C(c3cccs3)C2)cc1 (stereo not given) | 5.13 |

Tested on: Mus musculus
Assay: Antidepressant activity in albino mouse assessed as immobility time at 100 mg/kg, ip by forced swim test
Format: functional
Settings: route intraperitoneal
Method in brief: as §1

| SMILES | Activity [%] |
| --- | --- |
| Cn1c(N/N=C(/C=C/c2ccc(Br)cc2)c2ccccc2)nc2ccccc2c1=O | 65.57 |
| Cn1c(N/N=C(/C=C/c2ccc(Cl)cc2)c2ccccc2)nc2ccccc2c1=O | 125.86 |
| Cn1c(N2N=C(c3ccccc3)CC2c2ccccc2)nc2ccccc2c1=O (stereo not given) | 27 |
| COc1ccc(C2=NN(c3nc4ccccc4c(=O)n3C)C(c3cccs3)C2)cc1 (stereo not given) | 61.13 |

Target: T1, Amine oxidase [flavin-containing] A (Rattus norvegicus, UniProt P21396)
T1 sequence (P21396 whole entry): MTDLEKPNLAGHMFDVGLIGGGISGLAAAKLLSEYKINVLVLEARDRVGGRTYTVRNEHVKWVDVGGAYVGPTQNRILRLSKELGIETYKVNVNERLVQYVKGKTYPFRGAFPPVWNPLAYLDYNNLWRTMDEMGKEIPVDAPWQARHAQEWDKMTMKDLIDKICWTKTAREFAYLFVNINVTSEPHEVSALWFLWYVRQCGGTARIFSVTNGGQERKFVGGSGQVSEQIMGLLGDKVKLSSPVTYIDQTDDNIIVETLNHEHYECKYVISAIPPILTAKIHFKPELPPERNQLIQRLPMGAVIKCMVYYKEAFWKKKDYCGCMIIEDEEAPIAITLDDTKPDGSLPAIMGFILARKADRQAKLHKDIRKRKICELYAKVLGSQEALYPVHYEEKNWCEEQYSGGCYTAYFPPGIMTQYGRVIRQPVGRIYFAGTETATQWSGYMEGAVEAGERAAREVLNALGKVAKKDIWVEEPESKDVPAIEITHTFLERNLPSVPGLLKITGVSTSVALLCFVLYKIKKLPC
Assay: Inhibition of MAO-A in rat liver homogenate after 60 mins by Lineweaver-Burke plot
Format: tissue-based
Settings: not given

| SMILES | Ki [µM] |
| --- | --- |
| Cn1c(=S)[nH]c2ccccc2c1=O | 30.2 |
| Cn1c(NN)nc2ccccc2c1=O | 25.2 |
| Cn1c(N/N=C(/C=C/c2ccc(Br)cc2)c2ccccc2)nc2ccccc2c1=O | 40.3 |
| Cn1c(N/N=C(/C=C/c2ccc(Cl)cc2)c2ccccc2)nc2ccccc2c1=O | 1.05 |
| Cn1c(N2N=C(c3ccccc3)CC2c2ccccc2)nc2ccccc2c1=O (stereo not given) | 9.9 |
| COc1ccc(C2=NN(c3nc4ccccc4c(=O)n3C)C(c3cccs3)C2)cc1 (stereo not given) | 25.3 |
| C#CCN(C)Cc1ccccc1 [PARGYLINE] | 8.5 |

Same assay, conditions: rat, 1 h; TDE = time-dependent effect

| SMILES | Activity |
| --- | --- |
| Cn1c(=S)[nH]c2ccccc2c1=O | tde |
| Cn1c(NN)nc2ccccc2c1=O | tde |
| Cn1c(N/N=C(/C=C/c2ccc(Br)cc2)c2ccccc2)nc2ccccc2c1=O | tde |
| Cn1c(N/N=C(/C=C/c2ccc(Cl)cc2)c2ccccc2)nc2ccccc2c1=O | tde |
| Cn1c(N2N=C(c3ccccc3)CC2c2ccccc2)nc2ccccc2c1=O (stereo not given) | tde |
| COc1ccc(C2=NN(c3nc4ccccc4c(=O)n3C)C(c3cccs3)C2)cc1 (stereo not given) | tde |

Target: T2, Amine oxidase [flavin-containing] B (Rattus norvegicus, UniProt P19643)
T2 sequence (P19643 whole entry): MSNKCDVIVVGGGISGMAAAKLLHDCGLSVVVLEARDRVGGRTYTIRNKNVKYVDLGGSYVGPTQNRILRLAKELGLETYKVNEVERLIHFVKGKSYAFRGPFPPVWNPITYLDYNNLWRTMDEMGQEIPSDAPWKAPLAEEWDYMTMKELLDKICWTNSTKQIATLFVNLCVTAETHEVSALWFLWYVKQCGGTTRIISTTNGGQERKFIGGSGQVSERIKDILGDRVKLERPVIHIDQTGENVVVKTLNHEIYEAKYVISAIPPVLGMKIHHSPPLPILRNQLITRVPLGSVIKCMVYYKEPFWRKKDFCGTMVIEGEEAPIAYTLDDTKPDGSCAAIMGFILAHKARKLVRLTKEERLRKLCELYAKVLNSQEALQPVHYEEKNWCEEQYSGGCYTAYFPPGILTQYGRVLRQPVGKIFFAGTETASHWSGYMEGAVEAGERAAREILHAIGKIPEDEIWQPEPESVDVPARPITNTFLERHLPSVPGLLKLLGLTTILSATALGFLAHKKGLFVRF
Assay: Inhibition of MAO-B in rat liver homogenate after 60 mins by residual activity plot
Format: tissue-based
Settings: not given

| SMILES | IC50 [µM] |
| --- | --- |
| Cn1c(=S)[nH]c2ccccc2c1=O | 120 |
| Cn1c(NN)nc2ccccc2c1=O | 21.2 |
| Cn1c(N/N=C(/C=C/c2ccc(Br)cc2)c2ccccc2)nc2ccccc2c1=O | 487 |
| Cn1c(N/N=C(/C=C/c2ccc(Cl)cc2)c2ccccc2)nc2ccccc2c1=O | 378 |
| Cn1c(N2N=C(c3ccccc3)CC2c2ccccc2)nc2ccccc2c1=O (stereo not given) | 410 |
| COc1ccc(C2=NN(c3nc4ccccc4c(=O)n3C)C(c3cccs3)C2)cc1 (stereo not given) | 15.2 |

Target: T1, Amine oxidase [flavin-containing] A
Assay: Inhibition of MAO-A in rat liver homogenate after 60 mins by residual activity plot
Format: tissue-based
Settings: not given

| SMILES | IC50 [µM] |
| --- | --- |
| Cn1c(=S)[nH]c2ccccc2c1=O | 3.42 |
| Cn1c(NN)nc2ccccc2c1=O | 37.4 |
| Cn1c(N/N=C(/C=C/c2ccc(Br)cc2)c2ccccc2)nc2ccccc2c1=O | 30.5 |
| Cn1c(N/N=C(/C=C/c2ccc(Cl)cc2)c2ccccc2)nc2ccccc2c1=O | 3.56 |
| Cn1c(N2N=C(c3ccccc3)CC2c2ccccc2)nc2ccccc2c1=O (stereo not given) | 9.46 |
| COc1ccc(C2=NN(c3nc4ccccc4c(=O)n3C)C(c3cccs3)C2)cc1 (stereo not given) | 440 |

Target: T2, Amine oxidase [flavin-containing] B
Assay: Inhibition of MAO-B in rat liver homogenate after 60 mins by Lineweaver-Burke plot
Format: tissue-based
Settings: not given

| SMILES | Ki [µM] |
| --- | --- |
| Cn1c(=S)[nH]c2ccccc2c1=O | 78.3 |
| Cn1c(NN)nc2ccccc2c1=O | 18.6 |
| Cn1c(N/N=C(/C=C/c2ccc(Br)cc2)c2ccccc2)nc2ccccc2c1=O | 69.6 |
| Cn1c(N/N=C(/C=C/c2ccc(Cl)cc2)c2ccccc2)nc2ccccc2c1=O | 7.8 |
| Cn1c(N2N=C(c3ccccc3)CC2c2ccccc2)nc2ccccc2c1=O (stereo not given) | 25.2 |
| COc1ccc(C2=NN(c3nc4ccccc4c(=O)n3C)C(c3cccs3)C2)cc1 (stereo not given) | 16.3 |
| C#CCN(C)Cc1ccccc1 [PARGYLINE] | 3.36 |

Same assay, conditions: rat, 1 h; TDE = time-dependent effect

| SMILES | Activity |
| --- | --- |
| Cn1c(=S)[nH]c2ccccc2c1=O | tde |
| Cn1c(NN)nc2ccccc2c1=O | tde |
| Cn1c(N/N=C(/C=C/c2ccc(Br)cc2)c2ccccc2)nc2ccccc2c1=O | tde |
| Cn1c(N/N=C(/C=C/c2ccc(Cl)cc2)c2ccccc2)nc2ccccc2c1=O | tde |
| Cn1c(N2N=C(c3ccccc3)CC2c2ccccc2)nc2ccccc2c1=O (stereo not given) | tde |
| COc1ccc(C2=NN(c3nc4ccccc4c(=O)n3C)C(c3cccs3)C2)cc1 (stereo not given) | tde |
